Test results reported in ChEMBL document CHEMBL1134409, “Design, synthesis, and discovery of a novel CCR1 antagonist” (J Med Chem, 2001).

Tests used:
[1] = target: T1, C-C chemokine receptor type 1 (Mus musculus, UniProt P51675); test: Inhibitory activity against [125I]-MIP-1 alpha binding to mouse CCR1 receptors.
T1 sequence (P51675 whole entry): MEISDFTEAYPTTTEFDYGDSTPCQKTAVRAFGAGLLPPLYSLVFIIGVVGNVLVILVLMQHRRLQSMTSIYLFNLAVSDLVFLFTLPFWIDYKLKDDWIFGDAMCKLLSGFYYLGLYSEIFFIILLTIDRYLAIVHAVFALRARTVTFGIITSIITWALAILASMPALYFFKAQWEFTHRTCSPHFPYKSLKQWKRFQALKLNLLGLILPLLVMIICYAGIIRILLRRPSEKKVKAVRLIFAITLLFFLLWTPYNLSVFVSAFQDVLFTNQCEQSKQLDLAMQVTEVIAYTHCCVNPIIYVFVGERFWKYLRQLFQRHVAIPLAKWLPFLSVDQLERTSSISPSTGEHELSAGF
Outline: (§1)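 Whole-cell binding. CHO cells transfected with the CCR receptor were detached with PBS(-) containing 2 mM EDTA and resuspended in Krebs-Ringer phosphate buffer with 0.1% BSA and 0.1% glucose. 1 × 10^5 cells were incubated with 50 pM 125I-chemokine plus antagonist for 1 h at 37 °C to reach equilibrium. Nonspecific binding was taken with 100 nM unlabeled chemokine. Ice-cold buffer was then added.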

[2] = target: T2, C-C chemokine receptor type 1 (Homo sapiens, UniProt P32246); test: Inhibitory activity against [125I]-MIP-1 alpha binding to human CCR1 receptors.; outline: as §1
T2 sequence (P32246 whole entry): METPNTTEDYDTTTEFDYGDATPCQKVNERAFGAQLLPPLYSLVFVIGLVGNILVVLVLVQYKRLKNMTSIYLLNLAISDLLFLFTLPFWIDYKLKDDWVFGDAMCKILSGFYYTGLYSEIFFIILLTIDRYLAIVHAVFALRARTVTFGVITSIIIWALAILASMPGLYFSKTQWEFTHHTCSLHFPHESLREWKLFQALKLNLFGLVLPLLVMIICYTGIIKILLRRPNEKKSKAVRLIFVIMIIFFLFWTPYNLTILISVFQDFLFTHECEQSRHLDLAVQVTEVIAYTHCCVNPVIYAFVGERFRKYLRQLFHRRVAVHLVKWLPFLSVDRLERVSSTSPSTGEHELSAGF

[3] = Inhibitory activity of I-interleukin-8-binding to human neutrophil at human CXCR1,2 receptor
Outline: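 125I-interleukin-8 binding to human neutrophil membranes.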

[4] = target: T3, C-C chemokine receptor type 3 (Homo sapiens, UniProt P51677); test: Inhibitory activity against I-Eotaxin induced [Ca2+] response in human CCR3 receptor; assay type: functional
T3 sequence (P51677 whole entry): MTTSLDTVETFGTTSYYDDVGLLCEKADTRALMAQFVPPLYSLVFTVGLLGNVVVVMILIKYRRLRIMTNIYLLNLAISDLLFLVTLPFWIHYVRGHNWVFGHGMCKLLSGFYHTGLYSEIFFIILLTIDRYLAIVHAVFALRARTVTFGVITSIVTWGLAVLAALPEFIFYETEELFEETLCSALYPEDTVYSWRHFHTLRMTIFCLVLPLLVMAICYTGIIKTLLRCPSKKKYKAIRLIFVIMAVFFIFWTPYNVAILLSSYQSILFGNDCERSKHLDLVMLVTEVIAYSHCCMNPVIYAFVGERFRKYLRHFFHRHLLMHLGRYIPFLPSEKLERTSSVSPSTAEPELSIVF
Outline: (§2)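 Calcium flux in U937 cells transfected with CCR receptors, loaded with 1 µM Fura-2 AM for 30 min at 37 °C, washed twice and resuspended at 1×10^6 cells/mL in Krebs-Henseleit-Hepes buffer with 0.1% BSA. Stirred cuvette fluorescence read at 37 °C, excitation 340 and 380 nm, emission 510 nm, after chemokine stimulation.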

[5] = target: T2, C-C chemokine receptor type 1; test: Inhibitory activity against MIP-1 alpha- induced [Ca2+] response in U937 cells expressing human CCR1 receptor; assay type: functional, cell-based, U-937
Outline: (§3)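 U937 cells transfected with the CCR receptor were loaded with 1 µM Fura-2 AM for 30 min at 37 °C and washed twice. They were resuspended at 1 × 10^6 cells/mL in Krebs-Henseleit-HEPES with 0.1% BSA. The stirred cuvette suspension was read at 37 °C for chemokine-induced fluorescence change, with excitation at 340 and 380 nm and emission at 510 nm.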

[6] = target: T4, Probable C-C chemokine receptor type 3 (Mus musculus, UniProt P51678); test: Inhibitory activity against I-Eotaxin induced [Ca2+] response in mouse CCR3 receptor; assay type: functional; outline: as §3
T4 sequence (P51678 whole entry): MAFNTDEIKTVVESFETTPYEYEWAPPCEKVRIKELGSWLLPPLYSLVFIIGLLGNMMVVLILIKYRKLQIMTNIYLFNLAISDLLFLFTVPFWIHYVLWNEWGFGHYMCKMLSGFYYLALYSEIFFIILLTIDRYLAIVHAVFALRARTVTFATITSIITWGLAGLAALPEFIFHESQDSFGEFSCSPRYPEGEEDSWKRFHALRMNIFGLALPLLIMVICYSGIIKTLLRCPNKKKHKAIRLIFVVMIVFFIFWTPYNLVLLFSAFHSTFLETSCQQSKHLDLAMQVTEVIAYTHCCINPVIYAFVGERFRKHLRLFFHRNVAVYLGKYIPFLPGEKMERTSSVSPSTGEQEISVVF

[7] = target: T3, C-C chemokine receptor type 3; test: Inhibitory activity against I-Eotaxin binding to human CCR3 receptors
Outline: (§4)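 CCR-transfected CHO cells, detached with PBS(-)/2 mM EDTA, in Krebs-Ringer phosphate buffer with 0.1% BSA and 0.1% glucose. 1×10^5 cells incubated with 50 pM 125I-chemokine plus antagonist, 1 h at 37 °C to equilibrium. Nonspecific binding measured with 100 nM unlabeled chemokine. Reaction stopped with ice-cold binding buffer.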

[8] = target: C-C chemokine receptor type 2 (Homo sapiens, UniProt P41597); test: Inhibitory activity in human CCR2b receptor
[9] = target: T5, C-C chemokine receptor type 4 (Homo sapiens, UniProt P51679); test: Inhibitory activity against […] induced increase in intracellular [Ca2+] in KU812 cells expressing human CCR4 receptor; assay type: functional, cell-based
T5 sequence (P51679 whole entry): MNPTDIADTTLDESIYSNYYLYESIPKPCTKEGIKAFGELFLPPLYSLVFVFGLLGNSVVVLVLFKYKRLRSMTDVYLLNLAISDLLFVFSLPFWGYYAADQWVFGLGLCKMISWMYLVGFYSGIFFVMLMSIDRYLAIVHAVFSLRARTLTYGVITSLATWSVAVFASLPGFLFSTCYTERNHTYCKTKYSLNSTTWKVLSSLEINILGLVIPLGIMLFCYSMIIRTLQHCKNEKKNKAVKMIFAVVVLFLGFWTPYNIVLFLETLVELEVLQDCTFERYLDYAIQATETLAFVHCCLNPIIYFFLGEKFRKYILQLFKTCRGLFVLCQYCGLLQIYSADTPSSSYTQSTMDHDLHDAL
Outline: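 Calcium rise evoked by TARC in KU812 cells.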

[10] = target: C-C chemokine receptor type 5 (Homo sapiens, UniProt P51681); test: Inhibition of RANTES binding to C-C chemokine receptor type 5
Outline: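 CCR5 binding was done on membranes, following the kit manufacturer's instructions.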

[11] = target: T1, C-C chemokine receptor type 1; test: inhibitory activity against MIP-1 alpha- induced [Ca2+] response in U937 cells expressing mouse CCR1 receptor; assay type: functional, cell-based, U-937; outline: as §2
[12] = target: T4, Probable C-C chemokine receptor type 3; test: Inhibitory activity against I-Eotaxin alpha binding to mouse CCR3 receptors; outline: as §1
[13] = Inhibitory activity of Fractalkine-induced increase in [Ca2+] Conc. in HEL cells at human CX3CR1 receptor; assay type: functional, cell-based
Outline: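 Calcium rise evoked by fractalkine in HEL cells.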

[14] = target: T1, C-C chemokine receptor type 1; test: Inhibitory activity against 125 I -MIP-1 alpha binding to mouse CCR1 receptors; outline: as §4

Chain of C-C chemokine receptor type 2 (P41597 whole entry): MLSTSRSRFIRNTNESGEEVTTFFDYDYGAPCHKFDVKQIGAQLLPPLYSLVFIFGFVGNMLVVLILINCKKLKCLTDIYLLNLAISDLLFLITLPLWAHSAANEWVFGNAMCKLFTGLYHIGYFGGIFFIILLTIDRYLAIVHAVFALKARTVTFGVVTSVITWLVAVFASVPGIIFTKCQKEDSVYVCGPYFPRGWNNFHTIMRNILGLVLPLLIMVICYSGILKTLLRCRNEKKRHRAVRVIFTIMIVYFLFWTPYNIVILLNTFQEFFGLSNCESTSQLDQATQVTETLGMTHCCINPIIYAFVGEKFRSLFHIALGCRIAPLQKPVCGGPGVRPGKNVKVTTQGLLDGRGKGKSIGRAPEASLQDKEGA
Chain of C-C chemokine receptor type 5 (P51681 whole entry): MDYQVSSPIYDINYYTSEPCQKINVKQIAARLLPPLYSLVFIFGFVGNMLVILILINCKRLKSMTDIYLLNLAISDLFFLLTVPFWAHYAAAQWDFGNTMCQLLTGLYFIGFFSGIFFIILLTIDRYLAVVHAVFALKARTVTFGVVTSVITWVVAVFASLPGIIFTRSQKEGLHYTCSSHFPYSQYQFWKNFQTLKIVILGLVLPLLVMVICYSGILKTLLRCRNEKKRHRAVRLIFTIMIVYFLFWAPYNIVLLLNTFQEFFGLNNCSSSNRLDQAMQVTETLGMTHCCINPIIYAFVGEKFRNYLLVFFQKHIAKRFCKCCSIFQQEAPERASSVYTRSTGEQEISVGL

| IC50 [1] | IC50 [2] | SMILES | also measured |
| --- | --- | --- | --- |
| > 10 µM | 1.1 µM | O=C(NC1CCN(CC2CCCCCCC2)CC1)C(c1ccccc1)c1ccccc1 | – |
| > 10 µM | > 10 µM | O=C(NC1CCN(Cc2ccccc2)CC1)C1c2ccccc2Oc2ccccc21 | – |
| 0.012 µM | 0.0019 µM | CC[N+]1(C/C2=C/CCCCCC2)CCC(NC(=O)C2c3cc(Br)ccc3Oc3ccc(Br)cc32)CC1 (stereo not given) | – |
| 0.35 µM | 0.0025 µM | C[N+]1(C/C2=C/CCCCCC2)CCC(NC(=O)C2c3ccccc3Oc3ccccc32)CC1 (stereo not given) | – |
| > 10 µM | 5.1 µM | O=C(NC1CCN(CC2CCCCCCC2)CC1)C1c2cc(Br)ccc2Oc2ccc(Br)cc21 | – |
| 0.38 µM | 0.005 µM | CCCC[N+]1(CC2CCCCCCC2)CCC(NC(=O)C2c3ccccc3Oc3ccccc32)CC1 (stereo not given) | – |
| 0.24 µM | – | C[N+]1(CC2CCCCCCC2)CCC(NC(=O)C2c3cc(Br)ccc3Oc3ccc(Br)cc32)CC1 (stereo not given) | – |
| 0.59 µM | 0.051 µM | O=C(NC1CCN(C/C2=C/CCCCCC2)CC1)C1c2ccccc2Oc2ccccc21 | – |
| > 10 µM | > 10 µM | O=C(NC1CCN(CC2CCCCCCC2)CC1)C1c2cc(Cl)ccc2Oc2ccc(Cl)cc21 | – |
| 0.14 µM | 0.0033 µM | CC[N+]1(CC2CCCCCCC2)CCC(NC(=O)C2c3cc(Br)ccc3Oc3ccc(Br)cc32)CC1 (stereo not given) | – |
| 0.27 µM | 0.0036 µM | CCC[N+]1(CC2CCCCCCC2)CCC(NC(=O)C2c3ccccc3Oc3ccccc32)CC1 (stereo not given) | – |
| > 10 µM | 0.8 µM | C[N+]1(CC2CCCCCCC2)CCC(NC(=O)C(c2ccccc2)c2ccccc2)CC1 (stereo not given) | – |
| 0.71 µM | 0.017 µM | C[N+]1(CC2CCCCCCC2)CCC(NC(=O)C2c3cc(Cl)ccc3Oc3ccc(Cl)cc32)CC1 (stereo not given) | – |
| 0.14 µM | 0.0031 µM | CCC[N+]1(CC2CCCCCCC2)CCC(NC(=O)C2c3cc(Br)ccc3Oc3ccc(Br)cc32)CC1 (stereo not given) | – |
| 0.0058 µM | 0.0009 µM | CC[N+]1(C/C2=C/CCCCCC2)CCC(NC(=O)C2c3cc(Cl)ccc3Oc3ccc(Cl)cc32)CC1 (stereo in doubt; 2q-1) | IC50 [3]: > 1 µM; IC50 [4]: 0.0061 µM; IC50 [5]: 0.00073 µM; IC50 [6]: 0.36 µM; IC50 [7]: 0.00058 µM; IC50 [8]: > 1 µM; IC50 [9]: > 10 µM; IC50 [10]: > 1 µM; IC50 [11]: 0.021 µM; IC50 [12]: 0.46 µM; IC50 [13]: > 10 µM; IC50 [14]: 0.0058 µM |
| 0.74 µM | 0.047 µM | CC[N+]1(C/C2=C/CCCCCC2)CCC(NC(=O)C2c3cc(Cl)ccc3Oc3ccc(Cl)cc32)CC1 (stereo in doubt; 2q-2) | – |

Second part, the molecule before the results:

| SMILES | IC50 [1] | IC50 [2] | also measured |
| --- | --- | --- | --- |
| CC[N+]1(CC2CCCCCCC2)CCC(NC(=O)C2c3ccccc3Oc3ccccc32)CC1 (stereo not given) | 0.66 µM | – | – |
| O=C(NC1CCN(CC2CCCCCCCCC2)CC1)C1c2ccccc2Oc2ccccc21 | > 10 µM | 0.8 µM | – |
| O=C(NC1CCN(CC2CCCCCCC2)CC1)c1c2ccccc2cc2ccccc12 | > 10 µM | > 10 µM | – |
| C[N+]1(CC2CCCCCCC2)CCC(NC(=O)c2c3ccccc3cc3ccccc23)CC1 (stereo not given) | > 10 µM | 1.8 µM | – |
| O=C(NC1CCN(Cc2ccc3ccccc3c2)CC1)C1c2ccccc2Oc2ccccc21 | > 10 µM | > 10 µM | – |
| CCC[N+]1(C/C2=C/CCCCCC2)CCC(NC(=O)C2c3ccccc3Oc3ccccc32)CC1 (stereo not given) | 0.27 µM | 0.0028 µM | – |
| O=C(NC1CCN(CC2CCCCCCC2)CC1)C1c2ccccc2Oc2ccccc21 | > 10 µM | 0.14 µM | – |
| C=CC[N+]1(CC2CCCCCCC2)CCC(NC(=O)C2c3ccccc3Oc3ccccc32)CC1 (stereo not given) | 0.67 µM | 0.0097 µM | – |
| O=C(NC1CCN(CC2CCCCCCC2)CC1)C(O)(c1ccccc1)c1ccccc1 | > 10 µM | 1.6 µM | – |
| O=C(NC1CCN(C/C2=C/CCCCCC2)CC1)C1c2cc(Br)ccc2Oc2ccc(Br)cc21 | 2.5 µM | 0.15 µM | – |
| O=C(NC1CC[N+](Cc2ccccc2)(CC2CCCCCCC2)CC1)C1c2ccccc2Oc2ccccc21 (stereo not given) | 1.3 µM | 0.37 µM | – |
| O=C(NC1CCN(C/C2=C/CCCCCC2)CC1)C1c2cc(Cl)ccc2Oc2ccc(Cl)cc21 | 1.9 µM | 0.24 µM | – |
| O=C(NC1CCN(CC2CCCCC2)CC1)C1c2ccccc2Oc2ccccc21 | > 10 µM | 0.2 µM | – |
| C[N+]1(CC2CCCCCCC2)CCC(NC(=O)C2c3ccccc3Oc3ccccc32)CC1 (stereo not given) | 2.1 µM | 0.014 µM | – |
| CCCCCCN1CCC(NC(=O)C2c3ccccc3Oc3ccccc32)CC1 | > 10 µM | 0.51 µM | – |
| CC[N+]1(C/C2=C/CCCCCC2)CCC(NC(=O)C2c3ccccc3Oc3ccccc32)CC1 (stereo not given) | 0.063 µM | 0.002 µM | – |
| C[N+]1(CC2CCCCCCC2)CCC(NC(=O)C(O)(c2ccccc2)c2ccccc2)CC1 (stereo not given) | > 10 µM | 2.1 µM | – |
| CC[N+]1(C/C2=C/CCCCCC2)CCC(NC(=O)C2c3cc(Cl)ccc3Oc3ccc(Cl)cc32)CC1 (stereo in doubt; 2q) | 0.012 µM | 0.0012 µM | – |
| N#CC(CCCN1CCC(O)(c2ccc(Cl)cc2)CC1)(c1ccccc1)c1ccccc1 [BERLEX COMPOUND] | 5 µM | 0.048 µM | – |
